Columns and labels:
[1] = tested on: SCC-7; assay: Concentration required to kill hypoxic mouse SCCVII cells in vitro; assay type: functional
Summary of the method: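 Mouse SCCVII tumour cells exposed to drug for 1 h under hypoxic (anoxic) conditions; clonogenic survival; C10 = concentration reducing plating efficiency to 10% of controls. Values corrected for interexperimental variation in hypoxia using TPZ internal standard: C10(calc) = C10(meas) × [C10(TPZ,mean)/C10(TPZ,meas)].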

[2] = tested on: HT-29; assay: Concentration required to kill aerobic HT-29 human colon carcinoma cells in vitro; assay type: functional, cell-based
Summary of the method: (§1)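 HT-29 cells tested simultaneously under oxic and hypoxic conditions in a 96-well SRB proliferation assay; TPZ internal control at front and back of assay (n = 2); 8-methyl-5-nitroquinoline second control confirming strict hypoxia. IC50 pooled from seven independent experiments as interexperimental means (mean ± SEM, n ≥ 2).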

[3] = Hypoxic cytotoxicity ratio was measured as IC50 aerobic/IC50 hypoxic; assay type: functional
Summary of the method: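 HT-29 cells, SRB proliferation assay with each compound run simultaneously under aerobic and hypoxic conditions; intraexperimental ratio IC50(aerobic)/IC50(hypoxic).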

[4] = Hypoxic cytotoxicity ratio was measured as C10 aerobic/C10 hypoxic; assay type: functional
Summary of the method: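 Mouse SCCVII cells, 1 h drug exposure under aerobic and hypoxic conditions in the same experiment, clonogenic survival; intraexperimental ratio C10(aerobic)/C10(hypoxic), C10 being the concentration giving 10% plating efficiency of controls.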

[5] = tested on: SCC-7; assay: Concentration required to kill aerobic mouse SCCVII cells in vitro; assay type: functional
Summary of the method: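 Mouse SCCVII tumour cells exposed to drug for 1 h under aerobic conditions; clonogenic survival read-out; C10 = concentration reducing plating efficiency to 10% of controls (one-log kill).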

[6] = tested on: HT-29; assay: Concentration required to kill hypoxic HT-29 human colon carcinoma cells in vitro; assay type: functional, cell-based; summary of the method: as §1

| Compound | C10 [1] [µM] | IC50 [2] [nM] | Ratio [3] | Ratio [4] | C10 [5] [µM] | IC50 [6] [nM] |
| --- | --- | --- | --- | --- | --- | --- |
| Cc1cccc2cc3cccc(C(=O)NCCCN(C)CCCNc4n[n+]([O-])c5ccccc5[n+]4[O-])c3nc12 | 0.18 | 8400 | 88.4 | >167 | >30 | 95 |
| O=C(NCCCNCCCNc1n[n+]([O-])c2ccccc2[n+]1[O-])c1cccc2cc3ccccc3nc12 | 0.51 | 5700 | 87.5 | 12.5 | 6.4 | 65 |
| O=C(NCCOCCNc1n[n+]([O-])c2ccccc2[n+]1[O-])c1cccc2cc3ccccc3nc12 | 12.4 | 72500 | 12.8 | 50.8 | 630 | 5700 |
| Nc1n[n+]([O-])c2ccccc2[n+]1[O-] [TIRAPAZAMINE] | 10.2 | 387000 | 62 | 258 | 2644 | 6200 |
| CN(CCCNC(=O)c1cccc2nc3ccccc3nc12)CCCNc1n[n+]([O-])c2ccccc2[n+]1[O-] | 1.07 | 590 | 4.9 | 8.8 | 9.4 | 120 |
| O=C(NCCNCCNc1n[n+]([O-])c2ccccc2[n+]1[O-])c1cccc2cc3ccccc3nc12 | 1.16 | 7800 | 98.6 | 48.2 | 56 | 79 |
| CN(CCCNC(=O)c1cccc2ccc(-c3ccncc3)nc12)CCCNc1n[n+]([O-])c2ccccc2[n+]1[O-] | 1.79 | 12000 | 107 | 7.8 | 14 | 110 |
| CN(CCCNC(=O)c1cccc2cccnc12)CCCNc1n[n+]([O-])c2ccccc2[n+]1[O-] | 6.5 | 36300 | 61.2 | 13.9 | 90 | 590 |
| [O-][n+]1nc(NCCCCCCNc2c3ccccc3nc3ccccc23)[n+]([O-])c2ccccc21 | 0.61 | 620 | 39.7 | 15.7 | 9.6 | 16 |
| CN(CCCNC(=O)c1cccc2cc3ccccc3nc12)CCCNc1n[n+]([O-])c2ccccc2[n+]1[O-] | 0.82 | 5350 | 124 | 51.5 | 42 | 43 |
| Cc1cccc2nc3cccc(C(=O)NCCCN(C)CCCNc4n[n+]([O-])c5ccccc5[n+]4[O-])c3nc12 | 0.35 | 560 | 31 | 21.1 | 7.4 | 18 |
| CN(CCNC(=O)c1cccc2cc3ccccc3nc12)CCNc1n[n+]([O-])c2ccccc2[n+]1[O-] | 0.93 | 15700 | 87 | 431 | 400 | 180 |

— ChEMBL document CHEMBL1148387, “DNA-targeted 1,2,4-benzotriazine 1,4-dioxides: potent analogues of the hypoxia-selective cytotoxin tirapazamine” (J Med Chem, 2004)
